Target: Metabotropic glutamate receptor 5 (Rattus norvegicus) (UniProt P31424)
Experiment: mGlu5 allosteric site binding affinity, dose response, biochemical, rat, HEK293A membranes, [3H]methoxyPEPy, full curve (AID 652196)
Details: rmGlu5 HEK293A membranes, [3H]methoxyPEPy displacement
In short: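 Compound: 10 doses, 0.1 nM–10 µM, 1% DMSO; Test system: membranes from HEK293A cells stably expressing rat mGlu5; Technique: Filtration separation of bound radioligand, then scintillation counting; Incubation: membrane, radioligand and compound incubation 1 h at room temperature; Also added: radioligand [3H]methoxyPEPy at 2 nM.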

Chain of Metabotropic glutamate receptor 5 (Rattus norvegicus) (P31424 whole entry, looked up): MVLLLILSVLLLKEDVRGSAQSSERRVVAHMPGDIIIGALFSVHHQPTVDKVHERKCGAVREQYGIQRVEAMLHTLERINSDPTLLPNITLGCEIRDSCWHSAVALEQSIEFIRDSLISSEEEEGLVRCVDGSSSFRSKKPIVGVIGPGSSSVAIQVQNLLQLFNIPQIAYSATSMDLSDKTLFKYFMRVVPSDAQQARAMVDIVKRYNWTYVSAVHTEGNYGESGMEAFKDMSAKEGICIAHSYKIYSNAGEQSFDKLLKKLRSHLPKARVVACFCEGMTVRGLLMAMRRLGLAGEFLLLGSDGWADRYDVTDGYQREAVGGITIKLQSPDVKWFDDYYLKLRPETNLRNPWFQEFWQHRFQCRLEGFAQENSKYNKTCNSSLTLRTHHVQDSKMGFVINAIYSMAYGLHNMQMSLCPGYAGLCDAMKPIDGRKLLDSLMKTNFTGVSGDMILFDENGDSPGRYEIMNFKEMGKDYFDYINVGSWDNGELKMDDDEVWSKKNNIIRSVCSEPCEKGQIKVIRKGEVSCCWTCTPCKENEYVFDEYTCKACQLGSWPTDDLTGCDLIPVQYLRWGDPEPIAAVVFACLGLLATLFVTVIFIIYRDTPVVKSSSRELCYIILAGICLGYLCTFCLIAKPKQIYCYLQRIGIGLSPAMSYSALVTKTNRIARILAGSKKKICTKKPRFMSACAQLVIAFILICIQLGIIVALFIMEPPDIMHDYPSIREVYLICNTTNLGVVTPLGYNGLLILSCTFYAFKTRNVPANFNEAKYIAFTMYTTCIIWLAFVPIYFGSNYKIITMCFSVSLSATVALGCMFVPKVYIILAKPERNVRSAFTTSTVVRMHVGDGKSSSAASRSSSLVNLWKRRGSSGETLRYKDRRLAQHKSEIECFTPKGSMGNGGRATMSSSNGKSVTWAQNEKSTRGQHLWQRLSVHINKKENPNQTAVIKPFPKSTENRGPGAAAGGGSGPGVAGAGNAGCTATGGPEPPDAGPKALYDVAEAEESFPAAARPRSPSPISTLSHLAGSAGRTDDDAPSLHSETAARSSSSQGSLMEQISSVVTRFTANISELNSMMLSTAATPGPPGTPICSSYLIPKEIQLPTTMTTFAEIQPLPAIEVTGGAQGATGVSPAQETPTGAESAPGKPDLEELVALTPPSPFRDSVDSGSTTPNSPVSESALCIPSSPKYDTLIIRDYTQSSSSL

Row | Structure (SMILES) | Ki [nM]
1 | O=C(c1ccc(C#Cc2cccc(F)c2)cn1)N1CCCCCC1 | 18.7
2 | O=C(c1ccc(C#Cc2cccc(F)c2)cn1)N1CC2CC2C1 (centres undefined) | 18.2
3 | O=C(c1ccc(C#Cc2cccc(F)c2)cn1)N1CCC(F)(F)C1 | 19
4 | O=C(c1ccc(C#Cc2cccc(F)c2)cc1)N1CCC1 | 29.6
5 | O=C(c1ccc(C#Cc2cccc(F)c2)cn1)N1CCCCC1 | 12.1
6 | O=C(c1ccc(C#Cc2cccc(F)c2)cn1)N1CCOCC1 | 67.7
7 | CC1CCN1C(=O)c1ccc(C#Cc2cccc(F)c2)cn1 (centres undefined) | 5.4
8 | O=C(c1ccc(C#Cc2cccc(F)c2)cn1)N1CCC1 | 51.6
9 | O=C(c1ccc(C#Cc2cccc(F)c2)cn1)N1CC(F)C1 | 48.7

From PubChem BioAssay AID652196 (Vanderbilt Specialized Chemistry Center, 2013)
